Results from ChEMBL document CHEMBL3763082, “Design and synthesis of novel hybrid sydnonimine and prodrug useful for glaucomatous optic neuropathy” (Bioorg Med Chem Lett, 2016).
Active and inactive are the calls of the source. No cut-off for these calls is given here.

Legend:
[1] = test system: 661W; assay: Increase in number of mouse 661W cells at 10 to 50 uM after 24 hrs by MTT assay relative to vehicle control; type: functional, cell-based
How it was run: (§1)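 About 3000 NTM5 trabecular meshwork cells or transformed 661 W photoreceptor cells seeded per well, exposed to 10, 50 or 100 μM for 24 h; vehicle DMEM/DMSO (1 mL/10 μL). Viability by MTT-type kit (tetrazolium reduced to formazan), absorbance 490 nm; eight biological replicates.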

[2] = Half life of compound in 0.5 M phosphate buffer at pH 6.5 at 25 degC by LC/MS analysis; type: physicochemical; conditions: for half-life: phosphate buffer; for t1/2: buffer
[3] = Half life of compound in 0.5 M phosphate buffer at pH 7.4 at 25 degC by LC/MS analysis; type: physicochemical; conditions: for half-life: phosphate buffer; for t1/2: buffer
[4] = Induction of nitric oxide release in 50 mM phosphate buffer at pH 7.4 after 10 mins by Greiss assay; type: physicochemical; conditions: pH 7.4, 10 min
[5] = Cytotoxicity against human NTM5 cells assessed as cell viability at 100 uM after 24 hrs by MTT assay; type: cell-based; how it was run: as §1
[6] = Cytotoxicity against mouse 661W cells assessed as cell viability at 100 uM after 24 hrs by MTT assay; type: cell-based; how it was run: as §1
[7] = Neuroprotective effect against H2O2-induced oxidative stress in mouse 661W cells assessed as cell viability at 50 to 100 uM by MTT assay relative to control; type: functional, cell-based
[8] = Upregulation of SOD in H2O2-induced mouse 661W cells at 50 to 100 uM by Cayman's superoxide dismutase assay; type: functional
How it was run: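 SOD activity in 661 W cells treated with test agent in combination with H2O2, vehicle DMEM plus DMSO; commercial kit detecting superoxide generated by xanthine oxidase/hypoxanthine with a tetrazolium salt, per manufacturer's instructions.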

[9] = test system: Rhesus monkey; assay: Suppression of elevated intraocular pressure in lasered monkey eye at 150 ug at 6 hrs; type: functional, Macaca mulatta

CC1(C)CC([n+]2cc([NH-])on2)CC(C)(C)N1O.Cl
Activity [1]: Active | half-life [2]: < 24 h | half-life [3]: < 24 h | Activity [4]: Active | Activity [5]: Non-toxic | Activity [6]: Non-toxic | Activity [7]: Active | Activity [8]: Active

CC1(C)CC(O)CC(C)(C)N1[O]
Activity [1]: inactive

CC(OC(=O)[N-]c1c[n+](C2CC(C)(C)N(O)C(C)(C)C2)no1)OC(=O)C(C)(C)C (stereo not given)
t1/2 [2]: 15.3 months | t1/2 [3]: 9.1 months

CC(OC(=O)[N-]c1c[n+](N2CCOCC2)no1)OC(=O)C(C)(C)C (stereo not given)
t1/2 [2]: 18 months | t1/2 [3]: 9 months

CC1(C)CC(O[N+](=O)[O-])CC(C)(C)N1O
Activity [9]: 20%

O=[N+]([O-])OCC(CO[N+](=O)[O-])O[N+](=O)[O-] [NITROGLYCERIN]
Activity [9]: 13%

N=c1c[n+](N2CCOCC2)[n-]o1 [LINSIDOMINE]
half-life [2]: < 24 h | half-life [3]: < 24 h | Activity [4]: Active

[NH-]c1c[n+](N2CCOCC2)no1
Activity [1]: inactive | Activity [8]: inactive
